Source: ChEMBL document CHEMBL3085704, “Methyl-thiazoles: a novel mode of inhibition with the potential to develop novel inhibitors targeting InhA in Mycobacterium tuberculosis” (J Med Chem, 2013)
pIC50, pKd: −log10 of the molar value. Values after ≈ are worked out from the molar mass of the structure shown.

Experiments:
[1] = target: T1, Enoyl-[acyl-carrier-protein] reductase [NADH] (Mycobacterium tuberculosis, UniProt P9WGR1); assay: Inhibition of wild type Mycobacterium tuberculosis inhA
T1 sequence (P9WGR1 whole entry): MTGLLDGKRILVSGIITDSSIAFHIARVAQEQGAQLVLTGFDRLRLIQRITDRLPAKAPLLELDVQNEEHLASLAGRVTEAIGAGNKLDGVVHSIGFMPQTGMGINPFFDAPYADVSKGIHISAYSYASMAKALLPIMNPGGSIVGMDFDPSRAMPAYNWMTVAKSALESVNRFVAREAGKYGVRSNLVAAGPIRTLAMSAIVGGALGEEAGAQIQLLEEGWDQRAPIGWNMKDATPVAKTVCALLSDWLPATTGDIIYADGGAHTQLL

[2] = tested on: Mycobacterium tuberculosis; assay: Antimycobacterial activity against Mycobacterium tuberculosis H37Rv ATCC 27294 assessed as parasite growth inhibition after 7 days by Alamar Blue assay; assay type: functional; conditions: H37Rv ATCC 27294, 168 h
[3] = target: T1, Enoyl-[acyl-carrier-protein] reductase [NADH]; assay: Inhibition of Mycobacterium tuberculosis full length inhA expressed in Escherichia coli BL21 preincubated for 15 mins by fluorescence based assay in presence of NADH
[4] = target: T2, Enoyl-[acyl-carrier-protein] reductase [NADH] (Mycobacterium tuberculosis) (UniProt P9WGR1)
T2 sequence (whole entry): T1 sequence (P9WGR1 whole entry)

[5] = Fraction unbound in plasma (unknown origin); assay type: ADME, cell-free
[6] = target: T2, Enoyl-[acyl-carrier-protein] reductase [NADH] (Mycobacterium tuberculosis); remark: listed apart in the source
[7] = target: T2, Enoyl-[acyl-carrier-protein] reductase [NADH] (Mycobacterium tuberculosis); conditions: 50 uM
[8] = target: Cytochrome P450 3A4 (Homo sapiens, UniProt P08684); assay: Inhibition of CYP3A4 (unknown origin); assay type: ADME
[9] = target: T1, Enoyl-[acyl-carrier-protein] reductase [NADH]; assay: Binding affinity to Mycobacterium tuberculosis NADH-bound form full length inhA (1 to 255) by isothermal titration calorimetry assay
Summary of the method: (§1)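 InhA titrated with compound by isothermal titration calorimetry, either as apo enzyme or pre-bound to NADH or NAD+ cofactor. No enoyl-ACP substrate was present. ITC data were used mainly to derive Kd and binding stoichiometry.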

[10] = target: T1, Enoyl-[acyl-carrier-protein] reductase [NADH]; assay: Binding affinity to Mycobacterium tuberculosis NADH-bound form of full length inhA (1 to 255) by SPR assay
[11] = target: T1, Enoyl-[acyl-carrier-protein] reductase [NADH]; assay: Binding affinity to Mycobacterium tuberculosis NAD+-bound form of full length inhA (1 to 255) by isothermal titration calorimetry assay; summary of the method: as §1
[12] = Cytotoxicity against human A549 cells assessed as growth inhibition after 7 days by Alamar Blue assay; assay type: cell-based; conditions: read-out: MIC
[13] = target: T2, Enoyl-[acyl-carrier-protein] reductase [NADH] (Mycobacterium tuberculosis); remark: listed apart in the source
[14] = Aqueous solubility of the compound; assay type: physicochemical; conditions: buffer
[15] = target: T2, Enoyl-[acyl-carrier-protein] reductase [NADH] (Mycobacterium tuberculosis); conditions: 50 uM; remark: listed apart in the source
[16] = organism: Homo sapiens; assay: Inhibition of angiotensin receptor (unknown origin) at 30 uM
[17] = target: T3, Adenosine receptor A1 (Homo sapiens) (UniProt P30542); assay: Inhibition of adenosine A1 receptor (unknown origin) at 30 uM
T3 sequence (whole entry): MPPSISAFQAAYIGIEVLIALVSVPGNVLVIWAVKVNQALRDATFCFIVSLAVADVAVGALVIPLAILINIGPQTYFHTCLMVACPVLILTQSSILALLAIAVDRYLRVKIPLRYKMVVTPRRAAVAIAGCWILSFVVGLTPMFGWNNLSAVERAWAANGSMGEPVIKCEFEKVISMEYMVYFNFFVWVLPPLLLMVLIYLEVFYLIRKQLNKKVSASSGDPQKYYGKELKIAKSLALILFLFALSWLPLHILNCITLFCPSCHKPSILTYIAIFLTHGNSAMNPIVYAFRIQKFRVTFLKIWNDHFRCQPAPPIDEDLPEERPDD

[18] = target: T4, Adenosine receptor A3 (Homo sapiens) (UniProt P0DMS8); assay: Inhibition of adenosine A3 receptor (unknown origin) at 30 uM
T4 sequence (whole entry): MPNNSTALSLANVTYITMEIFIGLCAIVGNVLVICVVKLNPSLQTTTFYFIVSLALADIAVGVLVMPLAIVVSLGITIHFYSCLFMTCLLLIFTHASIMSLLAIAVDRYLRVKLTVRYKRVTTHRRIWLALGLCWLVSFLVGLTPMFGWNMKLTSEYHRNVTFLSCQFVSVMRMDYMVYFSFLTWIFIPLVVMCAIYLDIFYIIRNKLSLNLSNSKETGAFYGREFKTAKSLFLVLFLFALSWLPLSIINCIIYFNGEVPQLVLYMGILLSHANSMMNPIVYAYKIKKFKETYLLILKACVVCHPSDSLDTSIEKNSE

[19] = target: Phosphodiesterase 4 (Homo sapiens, UniProt P27815+Q08499+Q07343+Q08493); assay: Inhibition of PDE4 (unknown origin); assay type: protein assay
[20] = target: 5-hydroxytryptamine receptor 2B (Homo sapiens, UniProt P41595); assay: Inhibition of 5HT2B receptor (unknown origin)
[21] = target: T5, Adenosine receptor A1 (Homo sapiens, UniProt P30542); assay: Inhibition of adenosine A1 receptor (unknown origin)
T5 sequence (P30542 whole entry): T3 sequence (whole entry)

[22] = tested on: Mycobacterium tuberculosis; assay: Antitubercular activity against Mycobacterium tuberculosis; assay type: functional

Cytochrome P450 3A4, sequence (P08684 whole entry): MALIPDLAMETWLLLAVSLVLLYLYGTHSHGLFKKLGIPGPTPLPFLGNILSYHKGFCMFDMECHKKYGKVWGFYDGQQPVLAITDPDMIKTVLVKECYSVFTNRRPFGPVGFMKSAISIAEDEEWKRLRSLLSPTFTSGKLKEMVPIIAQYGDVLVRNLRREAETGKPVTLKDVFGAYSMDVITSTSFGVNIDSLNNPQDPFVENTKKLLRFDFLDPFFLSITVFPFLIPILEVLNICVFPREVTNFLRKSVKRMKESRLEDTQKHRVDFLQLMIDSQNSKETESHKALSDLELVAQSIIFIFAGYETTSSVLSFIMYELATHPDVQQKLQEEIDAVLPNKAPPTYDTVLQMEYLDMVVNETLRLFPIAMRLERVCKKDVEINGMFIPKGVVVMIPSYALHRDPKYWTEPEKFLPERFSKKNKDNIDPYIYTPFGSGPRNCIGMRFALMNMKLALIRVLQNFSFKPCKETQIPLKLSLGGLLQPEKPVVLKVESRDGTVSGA
5-hydroxytryptamine receptor 2B, sequence (P41595 whole entry): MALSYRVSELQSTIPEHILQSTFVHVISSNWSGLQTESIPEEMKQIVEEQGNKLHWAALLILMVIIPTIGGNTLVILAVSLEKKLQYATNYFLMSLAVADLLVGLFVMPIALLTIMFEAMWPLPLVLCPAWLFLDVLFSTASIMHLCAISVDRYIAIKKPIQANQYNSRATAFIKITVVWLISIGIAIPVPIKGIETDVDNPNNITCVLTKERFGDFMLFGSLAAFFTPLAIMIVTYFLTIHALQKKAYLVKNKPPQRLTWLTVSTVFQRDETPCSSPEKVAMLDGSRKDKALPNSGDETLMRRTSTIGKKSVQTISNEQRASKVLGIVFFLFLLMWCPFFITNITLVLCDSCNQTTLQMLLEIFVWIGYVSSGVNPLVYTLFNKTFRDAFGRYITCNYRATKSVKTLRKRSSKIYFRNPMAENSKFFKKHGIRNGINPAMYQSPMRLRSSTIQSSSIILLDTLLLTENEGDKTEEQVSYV

Structure (SMILES): CCCCCCc1ccc(Oc2ccccc2C)c(O)c1
- pIC50 [1]: 7.66

Structure (SMILES): O=C1CC(c2nc3ccccc3n2Cc2ccccc2)CN1C1CCCCC1 (configuration not stated)
- MIC [2]: > 64 µM
- pIC50 [3]: 6.00

Structure (SMILES): COC(=O)c1cnc2ccc(C#N)cc2c1NCCCc1ccccc1
- MIC [2]: > 64 µM
- pIC50 [3]: 7.70

Structure (SMILES): Cc1csc([C@](C)(O)c2nnc(Nc3ccn(Cc4c(F)cccc4F)n3)s2)n1
- Tm [4]: 56.5 °C
- fraction unbound [5]: 0.034
- MIC [2]: 0.19 µM
- Tm [6]: 54.2 °C
- ΔTm [7]: 55 °C
- pIC50 [8]: 5.72
- pKd [9]: 7.86
- pKd [10]: 7.94
- pKd [11]: 5.03
- MCC at 168 h [12]: 78 µM
- Tm [13]: 55.2 °C
- pIC50 [3]: 8.52
- solubility [14]: 208 µM (≈ 90.4 µg/mL)
- ΔTm [15]: 69.3 °C

Structure (SMILES): Cc1csc(C(C)(O)c2nnc(Nc3cc(C4CC4)n(Cc4c(F)cccc4F)n3)s2)n1 (racemic)
- MIC [2]: > 12.5 µM
- pIC50 [3]: 6.01

Structure (SMILES): Cc1csc(C(C)(O)c2nnc(NCC3CN(Cc4c(F)cccc4F)C(=O)O3)s2)n1 (racemic)
- MIC [2]: > 100 µM
- pIC50 [3]: 6.40

Structure (SMILES): Cc1csc(C(C)(O)c2nnc(NC(=O)c3ccn(Cc4c(F)cccc4F)n3)s2)n1 (racemic)
- MIC [2]: > 100 µM
- pIC50 [3]: 4.47

Structure (SMILES): Cc1csc(C(C)(O)c2nnc(Nc3ccn(Cc4c(F)cccc4F)n3)s2)n1 (racemic)
- MIC [2]: 0.5 µM
- pIC50 [3]: 8.40

Structure (SMILES): Cc1csc(C(C)(O)c2nnc(Nc3cnn(Cc4c(F)cccc4F)c3)s2)n1 (racemic)
- MIC [2]: 7.5 µM
- pIC50 [3]: 6.63

Structure (SMILES): Cc1csc(C(C)(O)c2nnc(Nc3ncn(Cc4c(F)cccc4F)n3)s2)n1 (racemic)
- fraction unbound [5]: 0.143
- MIC [2]: 0.391 µM
- inhibition [16]: 69%
- pIC50 [8]: 4.32
- MCC at 168 h [12]: > 100 µM
- pIC50 [3]: 7.52
- solubility [14]: 69 µM (≈ 30 µg/mL)
- inhibition [17]: 63%
- inhibition [18]: 70%

Structure (SMILES): Cc1csc(C(C)(O)c2nnc(NC(=O)Cc3c(F)cccc3F)s2)n1 (racemic)
- fraction unbound [5]: 0.019
- MIC [2]: 3.75 µM
- IC50 [19]: 23000 nM
- pIC50 [20]: 4.19
- pIC50 [21]: 4.68
- pIC50 [8]: < 4.30
- MCC at 168 h [12]: > 100 µM
- pIC50 [3]: 6.70
- solubility [14]: 26 µM (≈ 10.3 µg/mL)

Structure (SMILES): Cc1csc(C(C)(O)c2nnc(Nc3cccc(Cc4c(F)cccc4F)n3)s2)n1 (racemic)
- MIC [2]: 3.13 µM
- pIC50 [3]: > 8.70

Structure (SMILES): Cc1csc(C(C)(O)c2nnc(Nc3nccc(Cc4c(F)cccc4F)n3)s2)n1 (racemic)
- MIC [2]: 12.5 µM
- pIC50 [3]: > 8.70

Structure (SMILES): NNC(=O)c1ccncc1 [ISONIAZID]
- MIC [2]: 0.03 µg/mL
- MIC [22]: 0.05 µM (≈ 0.00686 µg/mL)

Structure (SMILES): COc1c(N2C[C@@H]3CCCN[C@@H]3C2)c(F)cc2c(=O)c(C(=O)O)cn(C3CC3)c12 [MOXIFLOXACIN]
- MIC [2]: 0.12 µg/mL

Structure (SMILES): CC/C(C)=C1\OC(=O)[C@H](C)[C@H](O)[C@H](Cc2cccnc2)NC(=O)[C@@H](NC(=O)c2ncccc2O)[C@@H](C)OC1=O [PYRIDOMYCIN]
- MIC [22]: 0.57 µM (≈ 0.308 µg/mL)

Structure (SMILES): CO[C@H]1/C=C/O[C@@]2(C)Oc3c(C)c(O)c4c(O)c(c(/C=N/N5CCN(C)CC5)c(O)c4c3C2=O)NC(=O)/C(C)=C\C=C\[C@H](C)[C@H](O)[C@@H](C)[C@@H](O)[C@@H](C)[C@H](OC(C)=O)[C@@H]1C [RIFAMPIN]
- MIC [2]: 0.007 µg/mL

Structure (SMILES): Oc1cc(Cl)ccc1Oc1ccc(Cl)cc1Cl [TRICLOSAN]
- MIC [22]: 64 µM (≈ 18.5 µg/mL)
